Results: ChEMBL document CHEMBL4007438, “Discovery of Competitive and Noncompetitive Ligands of the Organic Cation Transporter 1 (OCT1; SLC22A1)” (J Med Chem, 2017)

Tests used:
[1] = molecular target: T1, Solute carrier family 22 member 1 (Homo sapiens, UniProt O15245); experiment: (§1) Inhibition of human OCT1 expressed in HEK293 cells assessed as decrease in uptake of ASP+ after 2 mins by fluorescence assay; format: cell-based
T1 sequence (O15245 whole entry): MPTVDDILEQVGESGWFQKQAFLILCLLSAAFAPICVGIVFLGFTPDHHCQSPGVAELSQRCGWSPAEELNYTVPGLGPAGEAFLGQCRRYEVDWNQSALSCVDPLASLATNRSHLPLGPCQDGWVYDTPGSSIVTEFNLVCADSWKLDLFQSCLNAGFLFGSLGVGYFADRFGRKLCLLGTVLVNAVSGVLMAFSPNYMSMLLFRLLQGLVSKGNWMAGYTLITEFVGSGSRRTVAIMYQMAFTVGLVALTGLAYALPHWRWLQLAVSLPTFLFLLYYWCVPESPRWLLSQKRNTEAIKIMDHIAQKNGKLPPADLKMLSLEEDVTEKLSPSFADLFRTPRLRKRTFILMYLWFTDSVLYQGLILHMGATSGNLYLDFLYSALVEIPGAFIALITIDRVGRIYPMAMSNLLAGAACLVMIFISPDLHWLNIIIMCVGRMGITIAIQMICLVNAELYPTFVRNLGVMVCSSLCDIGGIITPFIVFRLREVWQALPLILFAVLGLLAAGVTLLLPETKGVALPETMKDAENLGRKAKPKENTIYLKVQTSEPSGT
How it was run: (§2)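 Human OCT1-overexpressing HEK-293 cells (48 h growth, ~90% confluent) were incubated 2 min at 37°C in HBSS with 2 µM ASP+ and serially diluted inhibitor. IC50 was obtained by curve fitting.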

[2] = molecular target: T2, OCT1 (SLC22A1) (Homo sapiens, UniProt O15245); experiment: as §1; format: cell-based; conditions: human, HEK293 cells that express human OCT1, probe ASP+; how it was run: as §2
T2 sequence (O15245 whole entry): T1 sequence (O15245 whole entry)

[3] = molecular target: T1, Solute carrier family 22 member 1; experiment: Inhibition of human OCT1 expressed in HEK293 cells assessed as decrease in uptake of YM155 after 1 min
[4] = molecular target: T1, Solute carrier family 22 member 1; experiment: Ratio of Kii for human OCT1-ASP+-inhibitor complex to Kis for human OCT1-inhibitor complex by Lineweaver-Burk plot analysis
[5] = molecular target: T1, Solute carrier family 22 member 1; experiment: Competitive inhibition of human OCT1 expressed in HEK293 cells assessed as decrease in uptake of ASP+ after 2 mins by Lineweaver-Burk plot analysis; format: cell-based; conditions: hek293, 2 min
How it was run: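 HEK-293 cells stably overexpressing human OCT1 (kept in DMEM, 10% FBS, 75 µg/ml hygromycin B) were grown 48 h to ~90% confluence. They were exposed for 2 min at 37°C to HBSS with serial dilutions of ASP+ plus inhibitor at 4 fixed concentrations. Fluorescence was read at ex 485/em 585 nm. Reciprocal uptake at each inhibitor level was fitted by linear regression.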

[6] = molecular target: T1, Solute carrier family 22 member 1; experiment: Competitive inhibition of human OCT1 expressed in HEK293 cells assessed as decrease in uptake of ASP+ after 2 mins by Lineweaver-Burk plot analysis; conditions: hek293, 2 min

SMILES | IC50 [1] [µM] | other results
Clc1ccccc1C(c1ccccc1)(c1ccccc1)n1ccnc1 [CLOTRIMAZOLE] | 12 | –
COC1=CC(=O)C[C@@H](C)[C@]12Oc1c(Cl)c(OC)cc(OC)c1C2=O [GRISEOFULVIN] | 7.3 | –
CCc1nc(N)nc(N)c1-c1ccc(Cl)cc1 [PYRIMETHAMINE] | 13.6 | –
CN/C(=N/CCSCc1nc[nH]c1C)NC#N [CIMETIDINE] | – | inhibition at 2 min [2]: 4.13%; IC50 [3]: 149 µM
COc1cc2nc(N(C)CCCNC(=O)C3CCCO3)nc(N)c2cc1OC (centres undefined) [ALFUZOSIN] | 14.9 | –
COc1ccc2c(c1)[C@]13CCCC[C@@H]1[C@H](C2)N(C)CC3 [DEXTROMETHORPHAN] | 10.5 | –
Cc1ncc(C[n+]2csc(CCO)c2C)c(N)n1 [THIAMINE ION] | 4350 | inhibition at 2 min [2]: -1.5%; Ratio [4]: 95.6
Clc1cccc(Cl)c1N=C1NCCN1 [CLONIDINE] | 19 | –
CCN(CC)CCOCCOC(=O)C1(c2ccccc2)CCCC1 [CARBETAPENTANE] | 1.55 to 1.6 | –
Oc1ccc(Cl)cc1Cc1cc(Cl)ccc1O [DICHLOROPHEN] | 8.41 | –
Clc1ccc(C(OCCN2CCCCC2)c2ccccc2)cc1 (centres undefined) [CLOPERASTINE] | 14.9 | –
Nc1c2c(nc3ccccc13)CCCC2 [TACRINE] | 21.7 | inhibition (INH) [5]: Active; inhibition (INH) [6]: Active
CC(CCc1ccc(O)cc1)NCCc1ccc(O)c(O)c1 (centres undefined) [DOBUTAMINE] | 4.17 | –
CN(C)CCCN1c2ccccc2CCc2ccccc21 [IMIPRAMINE] | 7.95 | –
CCCNCC(O)COc1ccccc1C(=O)CCc1ccccc1 (centres undefined) [PROPAFENONE] | 15.5 | –
COc1ccccc1OCCNCC(O)COc1cccc2[nH]c3ccccc3c12 (centres undefined) [CARVEDILOL] | 3.4 to 3.43 | –
N=C(N)N/N=C/c1c(Cl)cccc1Cl [GUANABENZ] | 4.85 | –
c1ccc(CC2NCCc3ccccc32)cc1 (centres undefined) | 82.1 | inhibition (INH) [5]: Active
CCN(CC)CCNC(C(=O)OCCC(C)C)c1ccccc1 (centres undefined) [CAMYLOFIN] | 9.12 | –
CCN(CC)CCNC(=O)c1c(C)[nH]c(/C=C2\C(=O)Nc3ccc(F)cc32)c1C [SUNITINIB] | 6.1 | –
CN(C)CCC=C1c2ccccc2COc2ccccc21 [DOXEPIN] | 11.2 | –
Cc1cc(C(C#N)c2ccc(Cl)cc2)c(Cl)cc1NC(=O)c1cc(I)cc(I)c1O (centres undefined) [CLOSANTEL] | 3 | –
CC(=O)N1CCN(c2ccc(OCC3COC(Cn4ccnc4)(c4ccc(Cl)cc4Cl)O3)cc2)CC1 (centres undefined) [KETOCONAZOLE] | 2.6 | –
CNCCCN1c2ccccc2CCc2ccccc21 [DESIPRAMINE] | 9.18 | –
CCN(CC)C(C)CN1c2ccccc2Sc2ccccc21 (centres undefined) [ETHOPROPAZINE] | 20.5 | inhibition (INH) [5]: Active; inhibition (INH) [6]: Active
Oc1c(Cl)cc(Cl)cc1Sc1cc(Cl)cc(Cl)c1O [BITHIONOL] | 2.23 | –
